Measurements: ChEMBL document CHEMBL2040734, “Benzothiazoles: search for anticancer agents” (2012)

Key:
Assay type in all cases: functional
[1] = system: 786-0; assay: Cytotoxicity against human 786-0 cells assessed as cell growth at 0.01 uM after 48 hrs by sulforhodamine B assay; conditions: 786-0, 48 h, read-out: Activity
How it was run: (§1)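 NCI-60 five-dose screen. Cells were grown in RPMI 1640 with 5% FBS and 2 mM L-glutamine and preincubated 24 h. Compound (DMSO stock) was tested at 0.01, 0.1, 1, 10 and 100 µM for 48 h at 37 °C. Cells were fixed in situ with cold TCA (final 10%) and stained with 0.4% SRB. A515 was read, and percent growth was calculated against time-zero and control plates.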

[2] = system: CCRF-CEM; assay: Cytotoxicity against human CCRF-CEM cells assessed as cell growth at 0.1 uM after 48 hrs by sulforhodamine B assay; conditions: read-out: Activity
How it was run: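 CCRF-CEM suspension leukemia cells in RPMI 1640 with 5% FBS and 2 mM L-glutamine, plated 24 h before dosing. Five concentrations (0.01–100 µM) were applied from a DMSO stock for 48 h at 37 °C. Settled cells were fixed with 80% TCA (final 16%) and stained with SRB, with read-out at 515 nm. Percent growth was derived from time-zero and control absorbances.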

[3] = system: RPMI-8226; assay: Cytotoxicity against human RPMI8226 cells assessed as cell growth at 0.1 uM after 48 hrs by sulforhodamine B assay; conditions: RPMI-8226, 48 h, read-out: Activity
[4] = system: EKVX; assay: Cytotoxicity against human EKVX cells assessed as cell growth at 0.1 uM after 48 hrs by sulforhodamine B assay; conditions: read-out: Activity
How it was run: (§2)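 Five-dose NCI panel run at 0.01, 0.1, 1, 10 and 100 µM. Cells were in RPMI 1640 with 5% FBS and 2 mM L-glutamine, seeded at 5000–40,000 cells/well and pre-incubated 24 h. Drug was diluted from a DMSO stock into medium with 50 µg/ml gentamicin. Exposure was 48 h at 37 °C, 5% CO2. Cells were fixed with cold TCA and stained with 0.4% SRB, read at 515 nm. Percent growth came from time-zero, control and test absorbances.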

[5] = system: NCI-H322M; assay: Cytotoxicity against human NCI-H322M cells assessed as cell growth at 0.1 uM after 48 hrs by sulforhodamine B assay; conditions: read-out: Activity
[6] = system: HCT-116; assay: Cytotoxicity against human HCT116 cells assessed as cell growth at 0.1 uM after 48 hrs by sulforhodamine B assay; conditions: HCT-116, 48 h, read-out: Activity; how it was run: as §2
[7] = system: KM12; assay: Cytotoxicity against human KM12 cells assessed as cell growth at 0.1 uM after 48 hrs by sulforhodamine B assay; conditions: KM12, 48 h, read-out: Activity
[8] = system: NCI/ADR-RES; assay: Cytotoxicity against human NCI/ADR-RES cells assessed as cell growth at 0.1 uM after 48 hrs by sulforhodamine B assay; conditions: read-out: Activity
[9] = system: SK-OV-3; assay: Cytotoxicity against human SKOV3 cells assessed as cell growth at 0.1 uM after 48 hrs by sulforhodamine B assay; conditions: SK-OV-3, 48 h, read-out: Activity
[10] = system: SN12C; assay: Cytotoxicity against human SN12C cells assessed as cell growth at 0.1 uM after 48 hrs by sulforhodamine B assay; conditions: read-out: Activity
[11] = system: IGROV-1; assay: Cytotoxicity against human IGROV1 cells assessed as cell growth at 100 uM after 48 hrs by sulforhodamine B assay; conditions: IGROV-1, 48 h, read-out: Activity
[12] = system: UO-31; assay: Cytotoxicity against human UO31 cells assessed as cell growth at 100 uM after 48 hrs by sulforhodamine B assay; conditions: UO-31, 48 h, read-out: Activity
[13] = system: MOLT-4; assay: Cytotoxicity against human MOLT4 cells assessed as cell growth at 1 uM after 48 hrs by sulforhodamine B assay; conditions: MOLT-4, 48 h, read-out: Activity
[14] = system: RPMI-8226; assay: Cytotoxicity against human RPMI8226 cells assessed as cell growth at 1 uM after 48 hrs by sulforhodamine B assay; conditions: RPMI-8226, 48 h, read-out: Activity
[15] = system: NCI-H23; assay: Cytotoxicity against human NCI-H23 cells assessed as cell growth at 1 uM after 48 hrs by sulforhodamine B assay; conditions: NCI-H23, 48 h, read-out: Activity
[16] = system: SK-MEL-2; assay: Cytotoxicity against human SK-MEL-2 cells assessed as cell growth at 1 uM after 48 hrs by sulforhodamine B assay; conditions: SK-MEL-2, 48 h, read-out: Activity
[17] = system: SK-MEL-5; assay: Cytotoxicity against human SK-MEL-5 cells assessed as cell growth at 1 uM after 48 hrs by sulforhodamine B assay; conditions: SK-MEL-5, 48 h, read-out: Activity
[18] = system: A498; assay: Cytotoxicity against human A498 cells assessed as cell growth at 1 uM after 48 hrs by sulforhodamine B assay; conditions: A498, 48 h, read-out: Activity; how it was run: as §1
[19] = system: A549; assay: Cytotoxicity against human A549 cells assessed as cell growth at 10 uM after 48 hrs by sulforhodamine B assay; conditions: A549, 48 h, read-out: Activity; how it was run: as §1
[20] = system: NCI-H322M; assay: Cytotoxicity against human NCI-H322M cells assessed as cell growth at 10 uM after 48 hrs by sulforhodamine B assay; conditions: read-out: Activity
[21] = system: SF-268; assay: Cytotoxicity against human SF268 cells assessed as cell growth at 10 uM after 48 hrs by sulforhodamine B assay; conditions: SF-268, 48 h, read-out: Activity
[22] = system: SN12C; assay: Cytotoxicity against human SN12C cells assessed as cell growth at 10 uM after 48 hrs by sulforhodamine B assay; conditions: read-out: Activity
[23] = system: MCF7; assay: Cytotoxicity against human MCF7 cells assessed as cell growth at 10 uM after 48 hrs by sulforhodamine B assay; conditions: MCF7, 48 h, read-out: Activity
[24] = system: BT-549; assay: Cytotoxicity against human BT549 cells assessed as cell growth at 10 uM after 48 hrs by sulforhodamine B assay; conditions: BT-549, 48 h, read-out: Activity; how it was run: as §1
[25] = system: NCI-H460; assay: Cytotoxicity against human NCI-H460 cells assessed as cell growth at 10 '-5 M after 48 hrs by sulforhodamine B assay; conditions: NCI-H460, 48 h, read-out: Activity
[26] = system: SW-620; assay: Cytotoxicity against human SW620 cells assessed as cell growth at 10 '-5 M after 48 hrs by sulforhodamine B assay; conditions: SW-620, 48 h, read-out: Activity
[27] = system: UACC-257; assay: Growth inhibition of human UACC257 cells after 48 hrs by sulforhodamine B assay; conditions: UACC-257, 48 h; for CC50: read-out: LC50 (the source's name)
How it was run: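 Adherent NCI-60 lines were grown in RPMI 1640 with 5% FBS and 2 mM L-glutamine, plated at 5000–40,000 cells/well and preincubated 24 h. They were then exposed to five concentrations (0.01–100 µM, from a DMSO stock) for 48 h at 37 °C, 5% CO2. Cells were fixed with cold TCA (10% final, 60 min, 4 °C) and stained with 0.4% SRB. Dye was solubilized in 10 mM Tris base and A515 read. GI50 was derived from time-zero, control and treated absorbances.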

[28] = system: RPMI-8226; assay: Cytotoxicity against human RPMI8226 cells assessed as cell growth at 0.01 uM after 48 hrs by sulforhodamine B assay; conditions: RPMI-8226, 48 h, read-out: Activity
[29] = system: KM12; assay: Cytotoxicity against human KM12 cells assessed as cell growth at 0.01 uM after 48 hrs by sulforhodamine B assay; conditions: KM12, 48 h, read-out: Activity

Row | Structure (SMILES) | growth at 0.01 µM [1] [%] | growth at 0.1 µM [2] [%] | growth at 0.1 µM [3] [%] | growth at 0.1 µM [4] [%] | growth at 0.1 µM [5] [%] | growth at 0.1 µM [6] [%] | growth at 0.1 µM [7] [%] | growth at 0.1 µM [8] [%] | growth at 0.1 µM [9] [%] | growth at 0.1 µM [10] [%] | growth at 100 µM [11] [%] | growth at 100 µM [12] [%] | growth at 1 µM [13] [%] | growth at 1 µM [14] [%] | growth at 1 µM [15] [%] | growth at 1 µM [16] [%] | growth at 1 µM [17] [%] | growth at 1 µM [18] [%] | growth at 10 µM [19] [%] | growth at 10 µM [20] [%] | further results
1 | Cc1ccc2nc(Nc3c(C)cccc3C)sc2c1 | 97 | 89 | 100 | 89 | 105 | 103 | 103 | 93 | 104 | 86 | 33 | 80 | 76 | 75 | 79 | 67 | 66 | 53 | 44 | 67 | growth at 10 µM [21]: 64%; growth at 10 µM [22]: 36%; growth at 10 µM [23]: 19%; growth at 10 µM [24]: 46%; growth at 10 µM [25]: 22.7%; growth at 10 µM [26]: 21.6%; GI50 [27]: > 100 µM; TGI [27]: > 100 µM; CC50 [27]: > 100 µM; growth at 0.01 µM [28]: 101%; growth at 0.01 µM [29]: 101%
2 | Clc1cccc(Cl)c1Nc1nc2cccc(Cl)c2s1 | 106 | 93 | 97 | 82 | 102 | 99 | 101 | 87 | 99 | 85 | -55 | -62 | 52 | 46 | 59 | 71 | 50 | 26 | -65 | -83 | growth at 10 µM [21]: -87%; growth at 10 µM [22]: -94%; growth at 10 µM [23]: -86%; growth at 10 µM [24]: -86%; growth at 10 µM [25]: -57.9%; growth at 10 µM [26]: -84.9%; GI50 [27]: 1.35 µM; TGI [27]: 3.1 µM; CC50 [27]: 7.09 µM; growth at 0.01 µM [28]: 103%; growth at 0.01 µM [29]: 99%
